{"source": "ChEMBL document CHEMBL3526129", "about": "“Species differences in tissue distribution and enzyme activities of arylacetamide deacetylase in human, rat, and mouse” (Drug Metab Dispos, 2012)", "type_in_all_cases": "ADME", "key": {"[1]": {"substrate": "CCOc1ccc(NC(C)=O)cc1", "assay": "Activity of AADAC in rat lung microsome", "method_in_brief": "(§1)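 Hydrolase activity of tissue microsomes in 0.2 ml mixtures of 100 mM potassium phosphate (pH 7.4). Microsomal protein: 0.4 mg/ml for flutamide (0.025–0.75 mM) and phenacetin (0.05–4 mM); 0.5 mg/ml for rifampicin (0.005–1 mM). Products measured were FLU-1, p-phenetidine and 25-deacetylrifampicin, within linear ranges. Three independent experiments.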"}, "[2]": {"substrate": "CCOc1ccc(NC(C)=O)cc1", "assay": "Activity of AADAC in rat kidney microsome", "method_in_brief": "as §1"}, "[3]": {"substrate": "CCOc1ccc(NC(C)=O)cc1", "assay": "Activity of rat recombinant AADAC", "method_in_brief": "(§2)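 Sf21 insect cells were infected with baculovirus carrying intact human, rat or mouse AADAC, harvested after 7 days, and homogenized by freeze-thaw. Homogenate was incubated in 100 mM potassium phosphate (pH 7.4). Flutamide (0.025–0.75 mM) used 0.4 mg/ml; phenacetin (0.05–4 mM) used 0.4 mg/ml for human and 0.2 mg/ml for rat or mouse; rifampicin (0.005–1 mM) used 0.5 mg/ml. Activity was normalized to immunoblot-derived AADAC expression units. Triplicate determinations.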"}, "[4]": {"substrate": "CCOc1ccc(NC(C)=O)cc1", "assay": "Activity of AADAC in rat jejunum microsome", "method_in_brief": "as §1"}, "[5]": {"substrate": "CCOc1ccc(NC(C)=O)cc1", "assay": "Activity of AADAC in rat liver microsome", "method_in_brief": "as §1"}, "[6]": {"substrate": "CCOc1ccc(NC(C)=O)cc1", "assay": "Activity of mouse recombinant AADAC", "method_in_brief": "as §2"}, "[7]": {"substrate": "CCOc1ccc(NC(C)=O)cc1", "assay": "Activity of AADAC in mouse kidney microsome", "method_in_brief": "as §1"}, "[8]": {"substrate": "CCOc1ccc(NC(C)=O)cc1", "assay": "Activity of AADAC in mouse jejunum microsome", "method_in_brief": "as §1"}, "[9]": {"substrate": "CCOc1ccc(NC(C)=O)cc1", "assay": "Activity of AADAC in mouse lung microsome", "method_in_brief": "as §1"}, "[10]": {"substrate": "CCOc1ccc(NC(C)=O)cc1", "assay": "Activity of AADAC in mouse liver microsome", "method_in_brief": "as §1"}, "[11]": {"substrate": "CCOc1ccc(NC(C)=O)cc1", "assay": "Activity of AADAC in human lung microsome", "method_in_brief": "as §1"}, "[12]": {"substrate": "CCOc1ccc(NC(C)=O)cc1", "assay": "(§3) Activity of AADAC in human liver microsome", "method_in_brief": "as §1"}, "[13]": {"substrate": "CO[C@H]1/C=C/O[C@@]2(C)Oc3c(C)c(O)c4c(O)c(c(/C=N/N5CCN(C)CC5)c(O)c4c3C2=O)NC(=O)/C(C)=C\\C=C\\[C@H](C)[C@H](O)[C@@H](C)[C@@H](O)[C@@H](C)[C@H](OC(C)=O)[C@@H]1C", "assay": "as §3", "method_in_brief": "as §1"}, "[14]": {"substrate": "CCOc1ccc(NC(C)=O)cc1", "assay": "(§4) Activity of AADAC in human jejunum microsome", "method_in_brief": "as §1"}, "[15]": {"substrate": "CO[C@H]1/C=C/O[C@@]2(C)Oc3c(C)c(O)c4c(O)c(c(/C=N/N5CCN(C)CC5)c(O)c4c3C2=O)NC(=O)/C(C)=C\\C=C\\[C@H](C)[C@H](O)[C@@H](C)[C@@H](O)[C@@H](C)[C@H](OC(C)=O)[C@@H]1C", "assay": "as §4", "method_in_brief": "as §1"}, "[16]": {"substrate": "CCOc1ccc(NC(C)=O)cc1", "assay": "(§5) Activity of human recombinant AADAC", "method_in_brief": "as §2"}, "[17]": {"substrate": "CO[C@H]1/C=C/O[C@@]2(C)Oc3c(C)c(O)c4c(O)c(c(/C=N/N5CCN(C)CC5)c(O)c4c3C2=O)NC(=O)/C(C)=C\\C=C\\[C@H](C)[C@H](O)[C@@H](C)[C@@H](O)[C@@H](C)[C@H](OC(C)=O)[C@@H]1C", "assay": "as §5", "method_in_brief": "as §2"}, "[18]": {"substrate": "CCOc1ccc(NC(C)=O)cc1", "assay": "Activity of AADAC in human kidney microsome", "method_in_brief": "as §1"}}}
{"protein": "Arylacetamide deacetylase (Rattus norvegicus) (protein) MGRTIFLLISVVLVAYYIYIPLPDDIEEPWKIILGNTLLKLGGDLASFGELLGLNHFMDTVQLFMRFQVVPPTSDENVTVMETDFNSVPVRIYIPKRKSTTLRRGLFFIHGGGWCLGSAAYFMYDTLSRRTAHRLDAVVVSTDYGLAPKYHFPKQFEDVYHSLRWFLQEDILEKYGVDPRRVGVSGDSAGGNLTAAVTQQILQDPDVKIKLKVQALIYPALQALDMNVPSQQENSQYPLLTRSLLIRFWSEYFTTDRDLEKAMLLNQHVPVEFSHLLQFVNWSSLLPQRYKKGYFYKTPTPGSLELAQKYPGFTDVKACPLLANDSILHHLPMTYIITCQYDVLRDDGLMYVKRLQNTGVHVTHHHIEDGFHGALTLPGLKITYRMQNQYLNWLHKNL", "values": [{"measurement": "Km", "setting": "[1]", "result": 5.3, "unit": "mM"}, {"measurement": "Vmax", "setting": "[1]", "result": 0.0001, "unit": "µmol/min/mg"}, {"measurement": "Km", "setting": "[2]", "result": 9.3, "unit": "mM"}, {"measurement": "Vmax", "setting": "[2]", "result": 0.0006, "unit": "µmol/min/mg"}, {"measurement": "Km", "setting": "[3]", "result": 5.8, "unit": "mM"}, {"measurement": "Km", "setting": "[4]", "result": 4.6, "unit": "mM"}, {"measurement": "Vmax", "setting": "[4]", "result": 0.0003, "unit": "µmol/min/mg"}, {"measurement": "Km", "setting": "[5]", "result": 29.8, "unit": "mM"}, {"measurement": "Vmax", "setting": "[5]", "result": 0.0059, "unit": "µmol/min/mg"}]}
{"protein": "Arylacetamide deacetylase (Mus musculus) (protein) MGKTISLLISVVLVAYYLYIPLPDAIEEPWKVVWETAFVKIGTDLASFGELLGISHFMETIQLLMSFQEVPPTSDEHVTVMETAFDSVPVRIYIPKRKSMALRRGLFYIHGGGWCLGSAAHFSYDTLSRWTAHKLDAVVVSTDYGLAPKHHFPRQFEDVYRSLRWFLQEDVLEKYGVDPRRVGVSGDSAGGNLAAAVTQQLIQDPDVKIKLKVQALIYPALQALDTNVPSQQEGSHFPVLTRSLMVRFWSEYFTTDRGLEKAMLLNQHVPMESSHLLQFVNWSSLLPERYKKSPVYKNPTPGSSELAQKYPGFIDVKACPLLANDNILHHLPKTYIITCQYDVLRDDGLMYVKRLQNVGVHVTHHHVEDGFHGTFSFPGLKLSERMKNQYLSWLIKNL", "values": [{"measurement": "Km", "setting": "[6]", "result": 1.6, "unit": "mM"}, {"measurement": "Km", "setting": "[7]", "result": 7.1, "unit": "mM"}, {"measurement": "Vmax", "setting": "[7]", "result": 0.0029, "unit": "µmol/min/mg"}, {"measurement": "Km", "setting": "[8]", "result": 11.2, "unit": "mM"}, {"measurement": "Vmax", "setting": "[8]", "result": 0.0014, "unit": "µmol/min/mg"}, {"measurement": "Km", "setting": "[9]", "result": 2.9, "unit": "mM"}, {"measurement": "Vmax", "setting": "[9]", "result": 0.0001, "unit": "µmol/min/mg"}, {"measurement": "Km", "setting": "[10]", "result": 9.8, "unit": "mM"}, {"measurement": "Vmax", "setting": "[10]", "result": 0.0171, "unit": "µmol/min/mg"}]}
{"protein": "Arylacetamide deacetylase (Homo sapiens) (protein) MGRKSLYLLIVGILIAYYIYTPLPDNVEEPWRMMWINAHLKTIQNLATFVELLGLHHFMDSFKVVGSFDEVPPTSDENVTVTETKFNNILVRVYVPKRKSEALRRGLFYIHGGGWCVGSAALSGYDLLSRWTADRLDAVVVSTNYRLAPKYHFPIQFEDVYNALRWFLRKKVLAKYGVNPERIGISGDSAGGNLAAAVTQQLLDDPDVKIKLKIQSLIYPALQPLDVDLPSYQENSNFLFLSKSLMVRFWSEYFTTDRSLEKAMLSRQHVPVESSHLFKFVNWSSLLPERFIKGHVYNNPNYGSSELAKKYPGFLDVRAAPLLADDNKLRGLPLTYVITCQYDLLRDDGLMYVTRLRNTGVQVTHNHVEDGFHGAFSFLGLKISHRLINQYIEWLKENL", "values": [{"measurement": "Km", "setting": "[11]", "result": 7.4, "unit": "mM"}, {"measurement": "Vmax", "setting": "[11]", "result": 0.0008, "unit": "µmol/min/mg"}, {"measurement": "Km", "setting": "[12]", "result": 3.3, "unit": "mM"}, {"measurement": "Vmax", "setting": "[12]", "result": 0.0036, "unit": "µmol/min/mg"}, {"measurement": "Km", "setting": "[13]", "result": 0.4, "unit": "mM"}, {"measurement": "Vmax", "setting": "[13]", "result": 0.000273, "unit": "µmol/min/mg"}, {"measurement": "Km", "setting": "[14]", "result": 2.5, "unit": "mM"}, {"measurement": "Vmax", "setting": "[14]", "result": 0.01, "unit": "µmol/min/mg"}, {"measurement": "Km", "setting": "[15]", "result": 0.3, "unit": "mM"}, {"measurement": "Vmax", "setting": "[15]", "result": 0.000212, "unit": "µmol/min/mg"}, {"measurement": "Km", "setting": "[16]", "result": 1.8, "unit": "mM"}, {"measurement": "Km", "setting": "[17]", "result": 0.2, "unit": "mM"}, {"measurement": "Km", "setting": "[18]", "result": 2.3, "unit": "mM"}, {"measurement": "Vmax", "setting": "[18]", "result": 0.0004, "unit": "µmol/min/mg"}]}
